Source: ChEMBL document CHEMBL5724801, “EUbOPEN Chemogenomics Library - Multiplex” (2024)
Several values for one entry are separate records, joined by “and”; a condition that tells them apart may be missing. Equal values may be shown once.

Tested on: HEK-293T
Assay: Multiplex assay against HEK293T
Type: toxicity, cell-based
Conditions: human, 12 h, 1 µM, compound concentration 1 uM
Summary of the method: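 Cells stained live at seeding with Hoechst33342, BioTracker Green Microtubule Cytoskeleton Dye, MitoTracker Red and Annexin V Alexa Fluor 680 were imaged on a CQ1 microscope at 37°C and 5% CO2 after compound addition. Their classification by CellPathfinder machine-learning gating ran from Hoechst high-intensity objects versus normal cells, to healthy, pyknosed or fragmented nuclei among normal cells, to mitotic or apoptotic among pyknosed cells. Tubulin, mitochondrial-mass and membrane-permeability phenotypes are per cents of healthy-nucleus cells.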

| Structure (SMILES) | Population Apoptotic (%) | Population Fragmented Nuclei (%) | Population Hoechst High Intensity Objects (%) | Population Membrane Permeable-Phenotype (%) | Population Mitochondria Different-Phenotype (%) | Population Mitotic Cells (%) | Population Normal (%) | Population Pyknosed Nuclei (%) | Total Cell Count | Population Healthy Nuclei (%) |
| --- | --- | --- | --- | --- | --- | --- | --- | --- | --- | --- |
| CN(C)CCOc1ccc(/C(=C(/CCCO)c2ccccc2)c2ccc(O)cc2)cc1 | 11.33% and 11.76% | 1.07% and 2.99% | 0% | 0.91% and 0% | 37.73% and 15.38% | 88.67% and 88.24% | 100% | 40.11% and 81.44% | 374 and 167 |  |
| CCC(=O)OCC(=O)[C@@]1(OC(=O)CC)[C@@H](C)C[C@H]2[C@@H]3CCC4=CC(=O)C=C[C@]4(C)[C@@]3(Cl)[C@@H](O)C[C@@]21C [BECLOMETHASONE DIPROPIONATE] | 43% and 47% | 8% and 5% | 7% and 4% | 0% | 60% and 75% | 56% and 52% | 92% and 95% | 15% and 19% | 388 and 356 | 75% and 74% |

Same assay, conditions: human, 12 h, 1 µM, compound concentration 1 uM

| Structure (SMILES) | Population Tubulin-Different-Phenotype (%) |
| --- | --- |
| CCC(=O)OCC(=O)[C@@]1(OC(=O)CC)[C@@H](C)C[C@H]2[C@@H]3CCC4=CC(=O)C=C[C@]4(C)[C@@]3(Cl)[C@@H](O)C[C@@]21C [BECLOMETHASONE DIPROPIONATE] | 48% and 42% |

Same assay, conditions: human, 12 h, 10 µM, compound concentration 10 uM

| Structure (SMILES) | Population Apoptotic (%) | Population Fragmented Nuclei (%) | Population Hoechst High Intensity Objects (%) | Population Membrane Permeable-Phenotype (%) | Population Mitochondria Different-Phenotype (%) | Population Mitotic Cells (%) | Population Normal (%) | Population Pyknosed Nuclei (%) | Population Tubulin-Different-Phenotype (%) | Total Cell Count |
| --- | --- | --- | --- | --- | --- | --- | --- | --- | --- | --- |
| CN(C)CCOc1ccc(/C(=C(/CCCO)c2ccccc2)c2ccc(O)cc2)cc1 | 12.57% and 17.97% | 0.31% and 2.14% | 0% | 0 | 37.01% and 22.22% | 87.43% and 82.03% | 100% | 59.87% and 91.43% | 44.09% and 66.67% | 319 and 140 |
| CCC(=O)OCC(=O)[C@@]1(OC(=O)CC)[C@@H](C)C[C@H]2[C@@H]3CCC4=CC(=O)C=C[C@]4(C)[C@@]3(Cl)[C@@H](O)C[C@@]21C [BECLOMETHASONE DIPROPIONATE] | 60% and 68% | 8% and 6% | 14% and 16% | 0 | 87% and 93% | 39% and 31% | 85% and 83% | 25% and 27% | 65% and 35% | 236 and 252 |

Same assay, conditions: human, 12 h, 10 µM, compound concentration 10 uM

| Structure (SMILES) | Population Healthy Nuclei (%) |
| --- | --- |
| CCC(=O)OCC(=O)[C@@]1(OC(=O)CC)[C@@H](C)C[C@H]2[C@@H]3CCC4=CC(=O)C=C[C@]4(C)[C@@]3(Cl)[C@@H](O)C[C@@]21C [BECLOMETHASONE DIPROPIONATE] | 66 |

Same assay, conditions: human, 24 h, 1 µM, compound concentration 1 uM

| Structure (SMILES) | Population Apoptotic (%) | Population Fragmented Nuclei (%) | Population Healthy Nuclei (%) | Population Hoechst High Intensity Objects (%) | Population Membrane Permeable-Phenotype (%) | Population Mitochondria Different-Phenotype (%) | Population Mitotic Cells (%) | Population Normal (%) | Population Pyknosed Nuclei (%) | Population Tubulin-Different-Phenotype (%) |
| --- | --- | --- | --- | --- | --- | --- | --- | --- | --- | --- |
| CN(C)CCOc1ccc(/C(=C(/CCCO)c2ccccc2)c2ccc(O)cc2)cc1 | 20.61% and 15.97% | 0.56% and 3.01% | 68.54% and 25.3% | 0.37% and 0% | 1.09% and 2.38% | 18.85% and 28.57% | 79.39% and 84.03% | 99.63% and 100% | 30.9% and 71.69% | 22.68% and 21.43% |
| CCC(=O)OCC(=O)[C@@]1(OC(=O)CC)[C@@H](C)C[C@H]2[C@@H]3CCC4=CC(=O)C=C[C@]4(C)[C@@]3(Cl)[C@@H](O)C[C@@]21C [BECLOMETHASONE DIPROPIONATE] | 32% and 43% | 7% | 81% | 4% and 5% | 0% | 40% and 52% | 67% and 56% | 95% and 94% | 11% | 31% and 18% |

Same assay, conditions: human, 24 h, 1 µM, compound concentration 1 uM

| Structure (SMILES) | Total Cell Count |
| --- | --- |
| CCC(=O)OCC(=O)[C@@]1(OC(=O)CC)[C@@H](C)C[C@H]2[C@@H]3CCC4=CC(=O)C=C[C@]4(C)[C@@]3(Cl)[C@@H](O)C[C@@]21C [BECLOMETHASONE DIPROPIONATE] | 507 and 446 |

Same assay, conditions: human, 24 h, 10 µM, compound concentration 10 uM

| Structure (SMILES) | Population Apoptotic (%) | Population Fragmented Nuclei (%) | Population Hoechst High Intensity Objects (%) | Population Membrane Permeable-Phenotype (%) | Population Mitochondria Different-Phenotype (%) | Population Mitotic Cells (%) | Population Normal (%) | Population Pyknosed Nuclei (%) | Population Tubulin-Different-Phenotype (%) | Total Cell Count |
| --- | --- | --- | --- | --- | --- | --- | --- | --- | --- | --- |
| CN(C)CCOc1ccc(/C(=C(/CCCO)c2ccccc2)c2ccc(O)cc2)cc1 | 44.56% and 45.71% | 1.1% and 3.91% | 0% | 1.19% and 5.56% | 45.83% and 33.33% | 55.44% and 54.29% | 100% | 52.88% and 82.03% | 79.76% and 72.22% | 365 and 128 |
| CCC(=O)OCC(=O)[C@@]1(OC(=O)CC)[C@@H](C)C[C@H]2[C@@H]3CCC4=CC(=O)C=C[C@]4(C)[C@@]3(Cl)[C@@H](O)C[C@@]21C [BECLOMETHASONE DIPROPIONATE] | 56% and 62% | 13% and 5% | 11% and 9% | 0% | 89% and 97% | 44% and 37% | 88% and 90% | 21% and 23% | 73% and 43% | 270 and 243 |

Same assay, conditions: human, 24 h, 10 µM, compound concentration 10 uM

| Structure (SMILES) | Population Healthy Nuclei (%) |
| --- | --- |
| CCC(=O)OCC(=O)[C@@]1(OC(=O)CC)[C@@H](C)C[C@H]2[C@@H]3CCC4=CC(=O)C=C[C@]4(C)[C@@]3(Cl)[C@@H](O)C[C@@]21C [BECLOMETHASONE DIPROPIONATE] | 65% and 71% |

Same assay, conditions: human, 48 h, 1 µM, compound concentration 1 uM

| Structure (SMILES) | Population Apoptotic (%) | Population Fragmented Nuclei (%) | Population Healthy Nuclei (%) | Population Hoechst High Intensity Objects (%) | Population Membrane Permeable-Phenotype (%) | Population Mitochondria Different-Phenotype (%) | Population Mitotic Cells (%) | Population Normal (%) | Population Pyknosed Nuclei (%) | Population Tubulin-Different-Phenotype (%) |
| --- | --- | --- | --- | --- | --- | --- | --- | --- | --- | --- |
| CN(C)CCOc1ccc(/C(=C(/CCCO)c2ccccc2)c2ccc(O)cc2)cc1 | 11.64% and 29.47% | 1.39% and 0.98% | 85.94% and 52.45% | 0.26% and 0% | 6.57% and 1.87% | 21.52% and 41.12% | 88.36% and 70.53% | 99.74% and 100% |  |  |
| CCC(=O)OCC(=O)[C@@]1(OC(=O)CC)[C@@H](C)C[C@H]2[C@@H]3CCC4=CC(=O)C=C[C@]4(C)[C@@]3(Cl)[C@@H](O)C[C@@]21C [BECLOMETHASONE DIPROPIONATE] | 30% and 31% | 11% and 12% | 78% and 79% | 4% and 3% | 0% | 28% and 32% | 69% and 68% | 95% and 96% | 9% and 8% | 18% and 17% |

Same assay, conditions: human, 48 h, 1 µM, compound concentration 1 uM

| Structure (SMILES) | Total Cell Count |
| --- | --- |
| CCC(=O)OCC(=O)[C@@]1(OC(=O)CC)[C@@H](C)C[C@H]2[C@@H]3CCC4=CC(=O)C=C[C@]4(C)[C@@]3(Cl)[C@@H](O)C[C@@]21C [BECLOMETHASONE DIPROPIONATE] | 742 and 655 |

Same assay, conditions: human, 48 h, 10 µM, compound concentration 10 uM

| Structure (SMILES) | Population Apoptotic (%) | Population Fragmented Nuclei (%) | Population Hoechst High Intensity Objects (%) | Population Membrane Permeable-Phenotype (%) | Population Mitochondria Different-Phenotype (%) | Population Mitotic Cells (%) | Population Normal (%) | Population Pyknosed Nuclei (%) | Population Healthy Nuclei (%) | Population Tubulin-Different-Phenotype (%) |
| --- | --- | --- | --- | --- | --- | --- | --- | --- | --- | --- |
| CN(C)CCOc1ccc(/C(=C(/CCCO)c2ccccc2)c2ccc(O)cc2)cc1 | 39.36% and 66.67% | 0.98% and 2.22% | 1.92% and 1.46% | 1.57% and 0% | 81.82% and 77.78% | 60.64% and 33.33% | 98.08% and 98.54% | 36.72% and 77.78% |  |  |
| CCC(=O)OCC(=O)[C@@]1(OC(=O)CC)[C@@H](C)C[C@H]2[C@@H]3CCC4=CC(=O)C=C[C@]4(C)[C@@]3(Cl)[C@@H](O)C[C@@]21C [BECLOMETHASONE DIPROPIONATE] | 67% and 65% | 14% and 12% | 5% | 0% | 72% and 90% | 32% and 34% | 94% | 13% and 15% | 72 | 43% and 62% |

Same assay, conditions: human, 48 h, 10 µM, compound concentration 10 uM

| Structure (SMILES) | Total Cell Count |
| --- | --- |
| CCC(=O)OCC(=O)[C@@]1(OC(=O)CC)[C@@H](C)C[C@H]2[C@@H]3CCC4=CC(=O)C=C[C@]4(C)[C@@]3(Cl)[C@@H](O)C[C@@]21C [BECLOMETHASONE DIPROPIONATE] | 347 and 283 |
